The record followed here is ChEMBL document CHEMBL1155032, “Dendronpholides A-R, cembranoid diterpenes from the chinese soft coral Dendronephthya sp” (J Nat Prod, 2008).

≈ marks a conversion by molar mass, not a printed value. Some results are limits rather than exact numbers.

This assay can be described thus: Cytotoxicity against human […] cells. Type of assay: functional, cell-based. An outline of the steps: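 In vitro assay on the human gastric cancer line BGC-823, one of a panel of human cancer lines. Viability was read out by the MTT method, following a previously published procedure.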
`C=C1C(=O)O[C@]2(C)CC[C@@H]1C[C@H](O)/C(C)=C/C/C=C(\C)CC[C@@H]2O`: the IC50 (commonly the concentration at which inhibition is half-maximal) is more than 10 µg/mL. On to `C=C1C(=O)O[C@]2(C)CC[C@@H]1C[C@H](O)/C(C)=C/C/C=C(\C)CC[C@@H]2OC(C)=O` [DENDRONPHOLIDE A], for which the IC50 was more than 10 µg/mL. The value for `C=C1C(=O)O[C@]2(C)CC[C@@H]1C[C@@H](O)/C(C)=C/C/C=C(\C)CC[C@@H]2OC(C)=O` [DENDRONPHOLIDE B] was more than 10 µg/mL. The value for `C=C(C(=O)OC)[C@@H]1CC[C@@](C)(O)[C@@H](O)CC/C(C)=C/C/C=C(\C)[C@@H](O)C1` [DENDRONPHOLIDE C] was 0.05 µg/mL (≈ 0.136 µM); that for `C=C(C(=O)OC)[C@@H]1CC[C@@](C)(O)[C@@H]2CC[C@@](C)(O2)[C@@H](OC(C)=O)CC[C@]2(C)O[C@H]2C1` [DENDRONPHOLIDE G] was 0.02 µg/mL (≈ 0.0471 µM). Under `C=C(C(=O)O)[C@@H]1CC[C@@](C)(O)[C@@H]2CC[C@@](C)(O2)[C@@H](OC(C)=O)CC[C@](C)(O)[C@H](O)C1` [DENDRONPHOLIDE I] stands more than 10 µg/mL.

As for `C=C(C(=O)O)[C@@H]1CC[C@@](C)(O)[C@@H]2CC[C@@](C)(O2)[C@@H](O)CC[C@](C)(O)[C@H](OC(C)=O)C1` [DENDRONPHOLIDE J], the midpoint of inhibition, the IC50, lay at 0.2 µg/mL (≈ 0.467 µM). In the case of `C=C(C(=O)O)[C@@H]1CC[C@@](C)(O)[C@@H]2CC[C@@](C)(O2)[C@@H](OC(C)=O)CC[C@](C)(OC)[C@H](O)C1` [DENDRONPHOLIDE K], the IC50 was more than 10 µg/mL. Under `C=C(C(=O)OCC)[C@@H]1CC[C@@](C)(O)[C@@H]2CC[C@@](C)(O2)[C@@H](OC(C)=O)C/C=C(\C)[C@H](O)C1` [DENDRONPHOLIDE O] stands more than 10 µg/mL; under `C=C(C(=O)OC)[C@@H]1CC[C@@](C)(O)[C@@H]2CC[C@@](C)(O2)[C@@H](OC(C)=O)C/C=C(\C)[C@H](O)C1` [DENDRONPHOLIDE P], more than 10 µg/mL. Consider `C=C1C(=O)O[C@]2(C)CC[C@@H]1C[C@@H](OC(C)=O)[C@@]1(C)CC[C@H](O1)[C@@](C)(O)CC[C@@H]2OC(C)=O` [DENDRONPHOLIDE Q], for which the IC50 was more than 10 µg/mL. Under `C=C(C(=O)O)[C@@H]1CC[C@@](C)(O)[C@@H](OC(C)=O)CCC(=C)[C@@H]2CC[C@@](C)(O2)[C@H](O)C1` [DENDRONPHOLIDE R] stands more than 10 µg/mL.
